Data taken from ChEMBL document CHEMBL4665898, “Semisynthetic Analogs of the Antibiotic Fidaxomicin-Design, Synthesis, and Biological Evaluation” (ACS Med Chem Lett, 2020).
In brackets after ≈: the same amount, converted by molar mass.

What was measured:
[1] = system: Clostridioides difficile; experiment: Antibacterial activity against Clostridium difficile 8264 incubated for 46 hrs in anaerobic condition by CLSI-based broth microdilution assay; type: functional
[2] = system: Clostridioides difficile; experiment: Antibacterial activity against Clostridium difficile BAA-1875 incubated for 46 hrs in anaerobic condition by CLSI-based broth microdilution assay; type: functional
[3] = system: Clostridioides difficile; experiment: Antibacterial activity against Clostridium difficile ATCC 43255 incubated for 46 hrs in anaerobic condition by CLSI-based broth microdilution assay; type: functional
[4] = system: Clostridioides difficile; experiment: Antibacterial activity against Clostridium difficile 8260 incubated for 46 hrs in anaerobic condition by CLSI-based broth microdilution assay; type: functional
[5] = system: Clostridioides difficile; experiment: Antibacterial activity against Clostridium difficile 8290 incubated for 46 hrs in anaerobic condition by CLSI-based broth microdilution assay; type: functional
[6] = system: Staphylococcus aureus; experiment: Antibacterial activity against Staphylococcus aureus ATCC 29213 incubated overnight by broth dilution method; type: functional
Method in brief: (§1)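 Strains pre-grown overnight at 37 °C on Mueller Hinton II agar; CLSI broth dilution, inoculum about 7.5 × 10^5 CFU/well. Compounds taken from 1.0 mg/mL stocks in 50 % methanol/H2O, diluted in H2O as 2-fold series. Plates held at 37 °C overnight; MIC read visually as lowest concentration with no growth.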

[7] = system: Mycobacterium tuberculosis; experiment: Antimycobacterial activity against recombinant Mycobacterium tuberculosis H37Rv expressed in green fluorescence protein by measuring increase in fluorescence after 10 days in presence of middlebrook 7H9/OADC medium by GFP reporter gene assay; type: functional; settings: 240 h, time 10 day
[8] = system: Bacillus subtilis; experiment: Antibacterial activity against Bacillus subtilis DSM3256 incubated overnight by broth dilution method; type: functional; method in brief: as §1
[9] = system: Clostridioides difficile; experiment: Antibacterial activity against Clostridium difficile 8282 incubated for 46 hrs in anaerobic condition by CLSI-based broth microdilution assay; type: functional
[10] = system: Clostridioides difficile; experiment: Antibacterial activity against Clostridium difficile ATCC 700057 incubated for 46 hrs in anaerobic condition by CLSI-based broth microdilution assay; type: functional
[11] = system: Clostridioides difficile; experiment: Antibacterial activity against Clostridium difficile ATCC 9689 incubated for 46 hrs in anaerobic condition by CLSI-based broth microdilution assay; type: functional; settings: ATCC 9689 = DSM 1296
[12] = system: Clostridioides difficile; experiment: Antibacterial activity against Clostridium difficile BAA-1805 incubated for 46 hrs in anaerobic condition by CLSI-based broth microdilution assay; type: functional
[13] = system: Clostridioides difficile; experiment: Antibacterial activity against Clostridium difficile 5680 incubated for 46 hrs in anaerobic condition by CLSI-based broth microdilution assay; type: functional
[14] = Aqueous solubility of the compound in phosphate buffer at pH 7 after 5 hrs by UHPLC analysis; type: physicochemical
Method in brief: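 Solid added to 1.0 mL pH 7 phosphate buffer containing 50 µg/mL caffeine internal standard until saturated. Stirred 5 h at room temperature, passed through a 0.22 µm filter, then run on C18 UHPLC with a water/MeCN + 0.1 % HCOOH gradient. Analyte/IS peak-area ratio was converted to concentration using a linear calibration from MeOH standards at 50–500 µg/mL.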

Structure (SMILES) | MIC [1] [µg/mL] | MIC [2] [µg/mL] | MIC [3] [µg/mL] | MIC [4] [µg/mL] | MIC [5] [µg/mL] | MIC [6] [µg/mL] | MIC90 [7] [µg/mL] | MIC [8] [µg/mL] | MIC [9] [µg/mL] | MIC [10] [µg/mL] | MIC [11] [µg/mL] | MIC [12] [µg/mL] | MIC [13] [µg/mL] | solubility at 5 h [14] [µg/mL]
CCc1c(Cl)c(OCC(=O)N2CCN(c3cc4c(cc3F)c(=O)c(C(=O)O)cn4C3CC3)CC2)c(Cl)c(O)c1C(=O)O[C@@H]1[C@@H](O)[C@@H](OC)[C@@H](OC/C2=C\C=C\C[C@H](O)/C(C)=C/[C@H](CC)[C@@H](O[C@@H]3OC(C)(C)[C@@H](OC(=O)C(C)C)[C@H](O)[C@@H]3O)/C(C)=C/C(C)=C/C[C@@H]([C@@H](C)O)OC2=O)O[C@H]1C | 0.12 (≈ 0.084 µM) | 0.06 (≈ 0.042 µM) | 0.03 (≈ 0.021 µM) | 0.03 (≈ 0.021 µM) | 0.12 (≈ 0.084 µM) | > 64 | 1 | 32 (≈ 22.4 µM) | 0.03 (≈ 0.021 µM) | 0.06 (≈ 0.042 µM) | ≤ 0.015 | 0.12 (≈ 0.084 µM) | 0.12 (≈ 0.084 µM) | 
CCc1c(Cl)c(OCCOCCOCCOCCOCCOCCOC)c(Cl)c(OCCOCCOCCOCCOCCOCCOC)c1C(=O)O[C@@H]1[C@@H](O)[C@@H](OC)[C@@H](OC/C2=C\C=C\C[C@H](O)/C(C)=C/[C@H](CC)[C@@H](O[C@@H]3OC(C)(C)[C@@H](OC(=O)C(C)C)[C@H](O)[C@@H]3O)/C(C)=C/C(C)=C/C[C@@H]([C@@H](C)O)OC2=O)O[C@H]1C |  |  |  |  |  |  |  |  |  |  |  |  |  | 504 (≈ 312 µM)
CCc1c(Cl)c(OCC(=O)N2CCC(O)CC2)c(Cl)c(O)c1C(=O)O[C@@H]1[C@@H](O)[C@@H](OC)[C@@H](OC/C2=C\C=C\C[C@H](O)/C(C)=C/[C@H](CC)[C@@H](O[C@@H]3OC(C)(C)[C@@H](OC(=O)C(C)C)[C@H](O)[C@@H]3O)/C(C)=C/C(C)=C/C[C@@H]([C@@H](C)O)OC2=O)O[C@H]1C |  |  |  |  |  |  |  |  |  |  |  |  |  | 180 (≈ 150 µM)
CCc1c(Cl)c(OCC(=O)N2CCC(O)CC2)c(Cl)c(OCC(=O)N2CCC(O)CC2)c1C(=O)O[C@@H]1[C@@H](O)[C@@H](OC)[C@@H](OC/C2=C\C=C\C[C@H](O)/C(C)=C/[C@H](CC)[C@@H](O[C@@H]3OC(C)(C)[C@@H](OC(=O)C(C)C)[C@H](O)[C@@H]3O)/C(C)=C/C(C)=C/C[C@@H]([C@@H](C)O)OC2=O)O[C@H]1C |  |  |  |  |  |  |  |  |  |  |  |  |  | 213 (≈ 159 µM)
CCc1c(Cl)c(OCCCn2cc(COCCOCCOCCOCCOCCC(=O)O)nn2)c(Cl)c(O)c1C(=O)O[C@@H]1[C@@H](O)[C@@H](OC)[C@@H](OC/C2=C\C=C\C[C@H](O)/C(C)=C/[C@H](CC)[C@@H](O[C@@H]3OC(C)(C)[C@@H](OC(=O)C(C)C)[C@H](O)[C@@H]3O)/C(C)=C/C(C)=C/C[C@@H]([C@@H](C)O)OC2=O)O[C@H]1C |  |  |  |  |  |  |  |  |  |  |  |  |  | > 2000
CCOC(=O)COc1c(Cl)c(O)c(C(=O)O[C@@H]2[C@@H](O)[C@@H](OC)[C@@H](OC/C3=C\C=C\C[C@H](O)/C(C)=C/[C@H](CC)[C@@H](O[C@@H]4OC(C)(C)[C@@H](OC(=O)C(C)C)[C@H](O)[C@@H]4O)/C(C)=C/C(C)=C/C[C@@H]([C@@H](C)O)OC3=O)O[C@H]2C)c(CC)c1Cl | > 16 | 8 (≈ 6.99 µM) | > 16 | 16 (≈ 14 µM) | 16 (≈ 14 µM) | 16 (≈ 14 µM) | 2 | 32 (≈ 28 µM) | 8 (≈ 6.99 µM) | 8 (≈ 6.99 µM) | 2 (≈ 1.75 µM) | > 16 | > 16 | 
O=C(O)c1cn(C2CC2)c2cc(N3CCNCC3)c(F)cc2c1=O [CIPROFLOXACIN] |  |  |  |  |  |  | 1 |  |  |  |  |  |  | 
CCc1c(Cl)c(OCC(=O)N2CCNCC2)c(Cl)c(O)c1C(=O)O[C@@H]1[C@@H](O)[C@@H](OC)[C@@H](OC/C2=C\C=C\C[C@H](O)/C(C)=C/[C@H](CC)[C@@H](O[C@@H]3OC(C)(C)[C@@H](OC(=O)C(C)C)[C@H](O)[C@@H]3O)/C(C)=C/C(C)=C/C[C@@H]([C@@H](C)O)OC2=O)O[C@H]1C | 0.5 (≈ 0.422 µM) | 0.5 (≈ 0.422 µM) | 0.5 (≈ 0.422 µM) | 0.03 (≈ 0.0253 µM) | 0.25 (≈ 0.211 µM) | > 64 | 1 | > 64 | 0.06 (≈ 0.0507 µM) | 0.25 (≈ 0.211 µM) | 0.03 (≈ 0.0253 µM) | 0.5 (≈ 0.422 µM) | 0.5 (≈ 0.422 µM) | 81 (≈ 68.4 µM)
CCOC(=O)COc1c(Cl)c(CC)c(C(=O)O[C@@H]2[C@@H](O)[C@@H](OC)[C@@H](OC/C3=C\C=C\C[C@H](O)/C(C)=C/[C@H](CC)[C@@H](O[C@@H]4OC(C)(C)[C@@H](OC(=O)C(C)C)[C@H](O)[C@@H]4O)/C(C)=C/C(C)=C/C[C@@H]([C@@H](C)O)OC3=O)O[C@H]2C)c(OCC(=O)OCC)c1Cl | > 16 | 16 (≈ 13 µM) | > 16 | 16 (≈ 13 µM) | 16 (≈ 13 µM) | 32 (≈ 26 µM) | 0.5 | 8 (≈ 6.5 µM) | 16 (≈ 13 µM) | 16 (≈ 13 µM) | 4 (≈ 3.25 µM) | > 16 | > 16 | 
CCc1c(Cl)c(Oc2nncnn2)c(Cl)c(Oc2nncnn2)c1C(=O)O[C@@H]1[C@@H](O)[C@@H](OC)[C@@H](OC/C2=C\C=C\C[C@H](O)/C(C)=C/[C@H](CC)[C@@H](O[C@@H]3OC(C)(C)[C@@H](OC(=O)C(C)C)[C@H](O)[C@@H]3O)/C(C)=C/C(C)=C/C[C@@H]([C@@H](C)O)OC2=O)O[C@H]1C | 0.25 (≈ 0.205 µM) | 0.25 (≈ 0.205 µM) | 0.12 (≈ 0.0985 µM) | 0.12 (≈ 0.0985 µM) | 0.12 (≈ 0.0985 µM) |  |  |  | 0.06 (≈ 0.0493 µM) | 0.06 (≈ 0.0493 µM) | 0.03 (≈ 0.0246 µM) | 0.25 (≈ 0.205 µM) | 0.5 (≈ 0.41 µM) | 
CCc1c(Cl)c(OCCCn2cc(CCN3CCC(N)CC3)nn2)c(Cl)c(O)c1C(=O)O[C@@H]1[C@@H](O)[C@@H](OC)[C@@H](OC/C2=C\C=C\C[C@H](O)/C(C)=C/[C@H](CC)[C@@H](O[C@@H]3OC(C)(C)[C@@H](OC(=O)C(C)C)[C@H](O)[C@@H]3O)/C(C)=C/C(C)=C/C[C@@H]([C@@H](C)O)OC2=O)O[C@H]1C | 8 (≈ 6.19 µM) | 2 (≈ 1.55 µM) | 4 (≈ 3.09 µM) | 4 (≈ 3.09 µM) | 4 (≈ 3.09 µM) | > 64 | 4 | > 64 | 1 (≈ 0.773 µM) | 2 (≈ 1.55 µM) | 0.5 (≈ 0.387 µM) | 8 (≈ 6.19 µM) | 8 (≈ 6.19 µM) | 
CO[C@H]1/C=C/O[C@@]2(C)Oc3c(C)c(O)c4c(O)c(c(/C=N/N5CCN(C)CC5)c(O)c4c3C2=O)NC(=O)/C(C)=C\C=C\[C@H](C)[C@H](O)[C@@H](C)[C@@H](O)[C@@H](C)[C@H](OC(C)=O)[C@@H]1C [RIFAMPIN] | ≤ 0.015 | ≤ 0.015 | ≤ 0.015 | > 16 | ≤ 0.015 | 0.008 (≈ 0.00972 µM) |  | 0.25 (≈ 0.304 µM) | > 16 | ≤ 0.015 | ≤ 0.015 | ≤ 0.015 | ≤ 0.015 | 
CCc1c(Cl)c(OCCOCCOCCOCCOCCOCCOCCOCCn2cc(CN3CCN(/N=C/c4c5c(O)c6c(O)c(C)c7c(c6c4O)C(=O)[C@@](C)(O/C=C/[C@H](OC)[C@@H](C)[C@@H](OC(C)=O)[C@H](C)[C@H](O)[C@H](C)[C@@H](O)[C@@H](C)/C=C/C=C(\C)C(=O)N5)O7)CC3)nn2)c(Cl)c(O)c1C(=O)O[C@@H]1[C@@H](O)[C@@H](OC)[C@@H](OC/C2=C\C=C\C[C@H](O)/C(C)=C/[C@H](CC)[C@@H](O[C@@H]3OC(C)(C)[C@@H](OC(=O)C(C)C)[C@H](O)[C@@H]3O)/C(C)=C/C(C)=C/C[C@@H]([C@@H](C)O)OC2=O)O[C@H]1C | 0.03 (≈ 0.0131 µM) | ≤ 0.015 | ≤ 0.015 | ≤ 0.015 | 0.03 (≈ 0.0131 µM) | 4 (≈ 1.75 µM) | 0.5 | 4 (≈ 1.75 µM) | 4 (≈ 1.75 µM) | ≤ 0.015 | ≤ 0.015 | ≤ 0.015 | ≤ 0.015 | 
